In ChEMBL document CHEMBL5303300, “EUbOPEN Chemogenomics Library - Multiplex” (2023):
“And” between values parts separate entries of the source, which are not always exact repeats. Equal values may be shown once.

Legend:
Format in all cases: toxicity, cell-based
Fibroblast = assay: Multiplex assay against human fibroblast; details: number of replicates 2
How it was run: (§1)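 With compound added, live cells were imaged on a CQ1 microscope at 37°C and 5% CO2; staining with Hoechst33342, BioTracker Green Microtubule Cytoskeleton Dye, MitoTracker Red and Annexin V Alexa Fluor 680 had been done at seeding. The CellPathfinder machine-learning gating scheme split cells into Hoechst high-intensity objects or normal cells, normal cells into healthy, pyknosed or fragmented nuclei, and pyknosed cells into mitotic or apoptotic. The tubulin, mitochondrial-mass and membrane-permeability phenotypes are per cents of healthy-nucleus cells.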

HEK-293T = assay: Multiplex assay against HEK293T; details: human, number of replicates 2; how it was run: as §1
U2OS = assay: Multiplex assay against U2OS; details: human, number of replicates 2; how it was run: as §1
[1] = 12 h, 1 µM, compound concentration 1 uM
[2] = 12 h, 10 µM, compound concentration 10 uM
[3] = 24 h, 1 µM, compound concentration 1 uM
[4] = 24 h, 10 µM, compound concentration 10 uM
[5] = 48 h, 1 µM, compound concentration 1 uM
[6] = 48 h, 10 µM, compound concentration 10 uM

## CN(C)C/C=C/C(=O)Nc1cc2c(Nc3ccc(F)c(Cl)c3)ncnc2cc1OC[C@@H]1CCCO1
Fibroblast; [1]
  Population Apoptotic (%): 31% and 30%
  Population Fragmented Nuclei (%): 16% and 20%
  Population Healthy Nuclei (%): 57% and 60%
  Population Hoechst High Intensity Objects (%): 0%
  Population Membrane Permeable-Phenotype (%): 14% and 13%
  Population Mitochondria Different-Phenotype (%): 0% and 1%
  Population Mitotic Cells (%): 68% and 69%
  Population Normal (%): 99% and 100%
  Population Pyknosed Nuclei (%): 26% and 18%
  Population Tubulin-Different-Phenotype (%): 67% and 54%
  Total Cell Count: 169 and 229
Fibroblast; [2]
  Population Apoptotic (%): 40% and 32%
  Population Fragmented Nuclei (%): 12% and 15%
  Population Healthy Nuclei (%): 41% and 47%
  Population Hoechst High Intensity Objects (%): 1% and 3%
  Population Membrane Permeable-Phenotype (%): 46% and 40%
  Population Mitochondria Different-Phenotype (%): 9% and 11%
  Population Mitotic Cells (%): 59% and 67%
  Population Normal (%): 98% and 96%
  Population Pyknosed Nuclei (%): 46% and 36%
  Population Tubulin-Different-Phenotype (%): 78% and 88%
  Total Cell Count: 181 and 317
Fibroblast; [3]
  Population Apoptotic (%): 50% and 67%
  Population Fragmented Nuclei (%): 14% and 20%
  Population Healthy Nuclei (%): 65% and 66%
  Population Hoechst High Intensity Objects (%): 0%
  Population Membrane Permeable-Phenotype (%): 6% and 8%
  Population Mitochondria Different-Phenotype (%): 2% and 5%
  Population Mitotic Cells (%): 50% and 32%
  Population Normal (%): 99% and 100%
  Population Pyknosed Nuclei (%): 19% and 13%
  Population Tubulin-Different-Phenotype (%): 69% and 51%
  Total Cell Count: 155 and 235
Fibroblast; [4]
  Population Apoptotic (%): 68% and 65%
  Population Fragmented Nuclei (%): 17% and 13%
  Population Healthy Nuclei (%): 27% and 29%
  Population Hoechst High Intensity Objects (%): 2% and 6%
  Population Membrane Permeable-Phenotype (%): 27% and 28%
  Population Mitochondria Different-Phenotype (%): 45% and 47%
  Population Mitotic Cells (%): 31% and 34%
  Population Normal (%): 97% and 93%
  Population Pyknosed Nuclei (%): 54% and 56%
  Population Tubulin-Different-Phenotype (%): 80% and 77%
  Total Cell Count: 147 and 216
Fibroblast; [5]
  Population Apoptotic (%): 72% and 80%
  Population Fragmented Nuclei (%): 15% and 23%
  Population Healthy Nuclei (%): 68% and 64%
  Population Hoechst High Intensity Objects (%): 0% and 1%
  Population Membrane Permeable-Phenotype (%): 5% and 3%
  Population Mitochondria Different-Phenotype (%): 11% and 5%
  Population Mitotic Cells (%): 28% and 20%
  Population Normal (%): 100% and 98%
  Population Pyknosed Nuclei (%): 15% and 11%
  Population Tubulin-Different-Phenotype (%): 55% and 42%
  Total Cell Count: 157 and 217
Fibroblast; [6]
  Population Apoptotic (%): 89% and 84%
  Population Fragmented Nuclei (%): 27% and 18%
  Population Healthy Nuclei (%): 24% and 32%
  Population Hoechst High Intensity Objects (%): 5% and 14%
  Population Membrane Permeable-Phenotype (%): 36% and 40%
  Population Mitochondria Different-Phenotype (%): 50% and 42%
  Population Mitotic Cells (%): 10% and 15%
  Population Normal (%): 94% and 85%
  Population Pyknosed Nuclei (%): 47% and 48%
  Population Tubulin-Different-Phenotype (%): 76%
  Total Cell Count: 128 and 187
HEK-293T; [1]
  Population Apoptotic (%): 39% and 48%
  Population Fragmented Nuclei (%): 3% and 2%
  Population Healthy Nuclei (%): 83% and 85%
  Population Hoechst High Intensity Objects (%): 7% and 8%
  Population Membrane Permeable-Phenotype (%): 4% and 5%
  Population Mitochondria Different-Phenotype (%): 32% and 29%
  Population Mitotic Cells (%): 60% and 51%
  Population Normal (%): 92% and 91%
  Population Pyknosed Nuclei (%): 13% and 12%
  Population Tubulin-Different-Phenotype (%): 94% and 91%
  Total Cell Count: 593 and 650
HEK-293T; [2]
  Population Apoptotic (%): 72% and 76%
  Population Fragmented Nuclei (%): 2% and 4%
  Population Healthy Nuclei (%): 75% and 78%
  Population Hoechst High Intensity Objects (%): 20% and 28%
  Population Membrane Permeable-Phenotype (%): 2% and 4%
  Population Mitochondria Different-Phenotype (%): 73% and 75%
  Population Mitotic Cells (%): 27% and 23%
  Population Normal (%): 79% and 71%
  Population Pyknosed Nuclei (%): 21% and 17%
  Population Tubulin-Different-Phenotype (%): 60% and 66%
  Total Cell Count: 256 and 344
HEK-293T; [3]
  Population Apoptotic (%): 57% and 51%
  Population Fragmented Nuclei (%): 6% and 5%
  Population Healthy Nuclei (%): 87% and 86%
  Population Hoechst High Intensity Objects (%): 8%
  Population Membrane Permeable-Phenotype (%): 4%
  Population Mitochondria Different-Phenotype (%): 21% and 18%
  Population Mitotic Cells (%): 42% and 48%
  Population Normal (%): 91%
  Population Pyknosed Nuclei (%): 6% and 8%
  Population Tubulin-Different-Phenotype (%): 81% and 83%
  Total Cell Count: 811 and 859
HEK-293T; [4]
  Population Apoptotic (%): 89% and 76%
  Population Fragmented Nuclei (%): 3% and 1%
  Population Healthy Nuclei (%): 62% and 73%
  Population Hoechst High Intensity Objects (%): 25% and 29%
  Population Membrane Permeable-Phenotype (%): 7% and 0%
  Population Mitochondria Different-Phenotype (%): 74% and 79%
  Population Mitotic Cells (%): 10% and 23%
  Population Normal (%): 74% and 70%
  Population Pyknosed Nuclei (%): 33% and 24%
  Population Tubulin-Different-Phenotype (%): 60% and 57%
  Total Cell Count: 303 and 369
HEK-293T; [5]
  Population Apoptotic (%): 32% and 29%
  Population Fragmented Nuclei (%): 11% and 10%
  Population Healthy Nuclei (%): 83% and 85%
  Population Hoechst High Intensity Objects (%): 9% and 10%
  Population Membrane Permeable-Phenotype (%): 7% and 5%
  Population Mitochondria Different-Phenotype (%): 5% and 4%
  Population Mitotic Cells (%): 67% and 70%
  Population Normal (%): 90% and 89%
  Population Pyknosed Nuclei (%): 4%
  Population Tubulin-Different-Phenotype (%): 60% and 62%
  Total Cell Count: 1468 and 1438
HEK-293T; [6]
  Population Apoptotic (%): 87% and 89%
  Population Fragmented Nuclei (%): 9% and 8%
  Population Healthy Nuclei (%): 43% and 53%
  Population Hoechst High Intensity Objects (%): 31% and 32%
  Population Membrane Permeable-Phenotype (%): 4% and 1%
  Population Mitochondria Different-Phenotype (%): 81% and 83%
  Population Mitotic Cells (%): 12% and 10%
  Population Normal (%): 68% and 67%
  Population Pyknosed Nuclei (%): 47% and 38%
  Population Tubulin-Different-Phenotype (%): 52% and 58%
  Total Cell Count: 355 and 410
U2OS; [1]
  Population Apoptotic (%): 66% and 86%
  Population Healthy Nuclei (%): 40% and 79%
  Population Hoechst High Intensity Objects (%): 0%
  Population Membrane Permeable-Phenotype (%): 27% and 24%
  Population Mitochondria Different-Phenotype (%): 9% and 22%
  Population Mitotic Cells (%): 33% and 13%
  Population Normal (%): 100%
  Population Pyknosed Nuclei (%): 22% and 14%
  Population Tubulin-Different-Phenotype (%): 63% and 53%
U2OS; [2]
  Population Apoptotic (%): 76% and 59%
  Population Healthy Nuclei (%): 23% and 66%
  Population Hoechst High Intensity Objects (%): 0%
  Population Membrane Permeable-Phenotype (%): 66% and 25%
  Population Mitochondria Different-Phenotype (%): 50% and 48%
  Population Mitotic Cells (%): 23% and 40%
  Population Normal (%): 100% and 99%
  Population Pyknosed Nuclei (%): 50% and 25%
  Population Tubulin-Different-Phenotype (%): 83% and 97%
U2OS; [3]
  Population Apoptotic (%): 71% and 77%
  Population Healthy Nuclei (%): 42% and 74%
  Population Hoechst High Intensity Objects (%): 0%
  Population Membrane Permeable-Phenotype (%): 14% and 18%
  Population Mitochondria Different-Phenotype (%): 21% and 36%
  Population Mitotic Cells (%): 28% and 22%
  Population Normal (%): 100% and 99%
  Population Pyknosed Nuclei (%): 21% and 20%
  Population Tubulin-Different-Phenotype (%): 35% and 48%
U2OS; [4]
  Population Apoptotic (%): 85% and 65%
  Population Hoechst High Intensity Objects (%): 0% and 1%
  Population Membrane Permeable-Phenotype (%): 100% and 35%
  Population Mitochondria Different-Phenotype (%): 80% and 70%
  Population Mitotic Cells (%): 14% and 34%
  Population Normal (%): 100% and 98%
  Population Pyknosed Nuclei (%): 46% and 37%
  Population Tubulin-Different-Phenotype (%): 100% and 93%
U2OS; [5]
  Population Apoptotic (%): 66% and 88%
  Population Healthy Nuclei (%): 39% and 76%
  Population Hoechst High Intensity Objects (%): 0%
  Population Membrane Permeable-Phenotype (%): 27% and 14%
  Population Mitochondria Different-Phenotype (%): 45% and 26%
  Population Mitotic Cells (%): 33% and 11%
  Population Normal (%): 100%
  Population Pyknosed Nuclei (%): 21% and 18%
  Population Tubulin-Different-Phenotype (%): 63% and 40%
U2OS; [6]
  Population Apoptotic (%): 76% and 90%
  Population Hoechst High Intensity Objects (%): 0% and 2%
  Population Membrane Permeable-Phenotype (%): 100% and 50%
  Population Mitochondria Different-Phenotype (%): 100% and 79%
  Population Mitotic Cells (%): 23% and 10%
  Population Normal (%): 100% and 97%
  Population Pyknosed Nuclei (%): 43% and 56%
  Population Tubulin-Different-Phenotype (%): 100% and 89%
